Laboratory results as given in ChEMBL document CHEMBL1121456, “Metabolic depropargylation and its relationship to aldehyde dehydrogenase inhibition in vivo” (1980).

Assays:
Rattus norvegicus [1] = organism: Rattus norvegicus; test: T/C value of compound was measured in rats which are untreated with phenobarbital (PB); format: functional
How it was run: (§1)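 Rats were given water (untreated) or 0.1% sodium phenobarbital drinking solution (PB-treated) for 8 days, then fasted overnight. Agent 1.25 mmol/kg ip, then ethanol 2.0 g/kg ip 1 h later; killed 1 h after ethanol. Blood acetaldehyde by head-space GC. The value is treated/saline-control blood acetaldehyde within the same pretreatment group.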

Rattus norvegicus [2] = organism: Rattus norvegicus; test: The enzymatic formation of propionaldehyde from compound on inhibition with rat liver microsomes in the presence of an NADPH (untreated with phenobarbital (PB)); format: functional
How it was run: (§2)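 Liver microsomes (100000g pellet, KCl-washed) from PB-treated or naive rats, equivalent to 500 mg liver per flask. Incubated 30 min at 37 °C with 3 mM compound, pH 7.4 phosphate, NADP+ 2.0 mM, glucose 6-phosphate 2.5 mM, G6PDH, MgCl2, nicotinamide, and 30 mM semicarbazide. Six flasks were pooled, acidified with HClO4, and propiolaldehyde read by head-space GC from 3–5 determinations.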

Rattus norvegicus [3] = organism: Rattus norvegicus; test: Blood AcH level of compound was measured in rats which are treated with phenobarbital (PB); format: functional
How it was run: (§3)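 Male Sprague–Dawley rats kept 8 days on water (untreated) or 0.1% sodium phenobarbital solution (PB-treated), then fasted overnight. Test agent given at 1.25 mmol/kg ip 2 h before sacrifice, with ethanol at 2.0 g/kg ip 1 h later; saline controls. Cardiac blood was collected into 5 mM sodium azide and frozen, then acetaldehyde was read by head-space GC. Mean ± SE.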

Rattus norvegicus [4] = organism: Rattus norvegicus; test: T/C value of compound was measured in rats which are treated with phenobarbital (PB); format: functional; how it was run: as §1
Rattus norvegicus [5] = organism: Rattus norvegicus; test: The enzymatic formation of propionaldehyde from compound on inhibition with rat liver microsomes in the presence of an NADPH (treated with phenobarbital (PB)); format: functional; how it was run: as §2
Rattus norvegicus [6] = organism: Rattus norvegicus; test: Blood AcH level of compound was measured in rats which are untreated with phenobarbital (PB); format: functional; how it was run: as §3
[7] = biological target: T1, Aldehyde dehydrogenase 1A1 (Rattus norvegicus) (UniProt P51647); test: Percent inhibition of the enzyme […] was measured in rats which are treated with phenobarbital (PB); conditions: concentration not given here
T1 sequence (whole entry): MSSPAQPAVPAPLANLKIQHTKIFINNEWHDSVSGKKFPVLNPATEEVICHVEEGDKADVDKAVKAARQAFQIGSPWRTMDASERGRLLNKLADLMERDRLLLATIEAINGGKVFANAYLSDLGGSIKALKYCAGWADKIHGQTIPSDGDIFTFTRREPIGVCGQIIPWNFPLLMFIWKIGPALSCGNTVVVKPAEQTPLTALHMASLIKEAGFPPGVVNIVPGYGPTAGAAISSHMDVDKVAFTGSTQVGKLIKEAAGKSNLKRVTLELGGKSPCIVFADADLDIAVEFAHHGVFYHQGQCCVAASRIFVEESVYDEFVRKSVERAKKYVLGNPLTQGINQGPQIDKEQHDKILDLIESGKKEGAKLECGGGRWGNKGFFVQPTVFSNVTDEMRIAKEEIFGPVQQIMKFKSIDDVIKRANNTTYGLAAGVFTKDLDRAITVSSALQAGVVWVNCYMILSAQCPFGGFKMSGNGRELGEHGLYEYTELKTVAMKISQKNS
How it was run: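 Male Sprague–Dawley rats pretreated 8 days with 0.1% sodium phenobarbital in drinking water, then fasted overnight. They received 1.25 mmol/kg ip 2 h before sacrifice and ethanol 2.0 g/kg ip at 1 h. Liver mitochondrial low-Km aldehyde dehydrogenase activity (nmol acetaldehyde oxidized/min/mg protein, Lowry protein) was compared with saline controls as % inhibition.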

Row | SMILES | T/C (Rattus norvegicus [1]) | Propioaldehyde generated (Rattus norvegicus [2]) | Blood AcH (Rattus norvegicus [3]) | T/C (Rattus norvegicus [4]) | Propioaldehyde generated (Rattus norvegicus [5]) | Blood AcH (Rattus norvegicus [6]) | inhibition [7]
1 | C#CCN(CC#C)CC#C | 1.4 | 0.25 µmol | 144 µM | 19 | 3.5 µmol | 15.4 µM | –
2 | C#CC(OC)OC | 0.95 | – | 24.1 µM | 3.17 | 0.05 µmol | 10.6 µM | 44%
3 | C#CCOC | 0.95 | – | – | 1.1 | 0.05 µmol | 10.6 µM | –
4 | C#CCOC(C)(C)C | 1.77 | – | 13.5 µM | 1.78 | 0.22 µmol | 19.6 µM | –
5 | C#CCNCc1ccccc1 [N-BENZYLPROPARGYLAMINE] | 18.3 | 0.2 µmol | 382 µM | 50.3 | 1.16 µmol | 203 µM | –
6 | C#CCN(C)Cc1ccccc1 [PARGYLINE] | 20.2 | 0.61 µmol | 247 µM | 32.5 | 2.58 µmol | 224 µM | –
